MT stabilize HCS – microtubule stabilizers in HeLa cells, primary screen, imaging, high-content imaging; HeLa tubulin immunostaining HCS, 24 h; share of cells brighter than vehicle mean+2SD; % tubulin-high responders, % at 10 µM; hit rate 0.83% among 200,000;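 active = plate Z-score above 3 for both tubulin-high and condensed-nucleus cell shares, with cell loss under 80%, at 10 µM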;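 also: anti alpha tubulin signal scored within the nucleus-defined area of each cell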
Dynein cargo inh – inhibitors of GR-EGFP nuclear translocation, primary screen, dynein cargo transport inhibitor project, imaging, high-content, 3617.4 mouse cells. hit rate 0.47% among 220,000. test concentration mostly 20 µM; stimulated with dexamethasone, 1 µM; hits give low values. z-score, hits read low;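 active = plate z-score of nuclear minus cytoplasmic receptor signal below a set negative limit, without overly bright fluorescence or cell loss, cut at about -3.5 in these data, passing the limit was not always enough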;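 also: z-score of nuclear minus cytoplasmic ring GR-EGFP intensity difference per well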
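Buffer or medium – tet-free medium with charcoal-stripped serum · Signal – automated 10x imaging of fixed Hoechst-stained cells · Also added – dexamethasone agonist, 1.0 µM final, for 30 min · Incubation – induction 48 h, compound 1 h, agonist 30 min · Read-out – GR-EGFP nuclear translocation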
Autophagy mod – autophagy modulators in MEF cells, primary screen, imaging, high-content, MEF GFP-LC3 | MEF GFP-LC3 puncta imaging; test concentration mostly 10 µM | AID 463193, 2010 | hit rate 0.98% among 190,000 | calls only at 10 µM (by protocol);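 active = percentage of spot-positive cells more than 3 SD above its plate mean, without a fluorescence outlier flag or 80% toxicity; inconclusive = no clear call, values can overlap the other calls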;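 also: spot-positive cell cutoff set from DMSO-treated cells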
CHOP inh – inhibitors of CHOP promoter induction, primary screen, cell-based, unfolded protein response, luciferase reporter; CHO-K1 CHOP-promoter luciferase, tunicamycin-induced, 15-18 h; inhibition, % at 10 µM; hit rate 3.8% among 220,000;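 active = compounds that reduced the stress-induced luciferase reporter signal by more than about 70% of percent inhibition, limit read from the data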;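 also: 0% = tunicamycin plus vehicle and 100% = wells without tunicamycin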
b-catenin transl – modulators of beta-catenin nuclear translocation, primary screen, imaging, HeLa cells, immunofluorescence, high-content. hit rate 0.3% among 190,000. AID 1665, 2009. nuclear translocation activity, % at 5 µM;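 active = nuclear translocation activity above 50% at 5 µM, with a well cell count of 50 or more; inconclusive = wells under 50 cells across six images, flagged as toxic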;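 also: per-cell ratio of nuclear to cytoplasmic median beta-catenin stain intensity; plate controls were DMSO negative control for no effect and GSK-3 inhibitor IX positive control for full effect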
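Test system: human HeLa cells, endogenous beta-catenin. Times: 24 h compound exposure, 37°C. Measured by: beta-catenin immunofluorescence imaging with DAPI.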
L major viab – Leishmania major promastigote growth inhibition, primary screen; Leishmania major promastigotes, resazurin fluorescence viability; inhibition, % at 10 µM; hit rate 9% among 200,000; AID 1063, 2008; in the data active = inhibition above about 50%;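 also: promastigotes grown with compound for 44 hours at 28 °C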
Numbers without * were called inactive; i = inactive; ? = inconclusive; · = not tested or not shown; + = active, no number. Shown are actives, neighbours in structure and some others; about 12% of the full set was active somewhere.

SMILES	MT stabilize HCS	Dynein cargo inh	Autophagy mod	CHOP inh	b-catenin transl	L major viab
CC(C)CC(NC(N)=O)C(=O)OCC(=O)Nc1ccc(OC(F)F)cc1 (centres undefined)	6.9	-0.755	i	23.4	-2.5	-5.6
CC1CCc2c(sc(NC(=O)COC(=O)c3ccc(O)cc3)c2C#N)C1 (centres undefined)	2.4	-1.49	i	46.4	1.3	-5.1
O=C(CCCN1C(=O)/C(=C/c2cccs2)SC1=S)NNC(=O)c1ccccc1O	5.6	-0.855	i	61.7	0.0	-5.2
O=C(NCc1cccs1)c1cnc2sccn2c1=O	5.6	-0.848	i	-3.9	-2.0	-10.1
COc1ccc(Cl)cc1NC(=O)CSc1nnc(COc2ccccc2)n1C	0.8	-0.041	i	79.9*	9.7	3.2
CSc1nc2ccccc2cc1/C=C(\C#N)c1cccc(Cl)c1	34.3*	-10.5	+	-15.9	0.2	-1.1
O=C(NCc1cccnc1)c1sc2cc(Cl)ccc2c1Cl	2.8	0.619	i	16.6	-1.9	81.5*
COc1ccc(-c2nn(-c3ccccc3)cc2C(=O)NC(=S)Nc2cc(Cl)ccc2Cl)cc1	·	-0.987	·	-5.5	-0.5	·
NS(=O)(=O)c1ccc(NC(=O)CN2C(=O)C3C4C=CC(C4)C3C2=O)cc1 (centres undefined)	2.1	0.521	i	-5.7	2.3	-3.5
Cc1ccc(S(=O)(=O)N2CCN(C(=O)CN3CCc4ccccc4C3)CC2)cc1	3.7	0.74	i	2.0	-2.4	87.5*
Cc1cc(C(=O)CSc2nc(N)cc(N)n2)c(C)n1-c1cccc(C(F)(F)F)c1	1.3	-1.02	i	30.9	·	81.5*
CCn1cc(CN2CCCC(C(=O)c3ccc(-c4ccccc4)cc3)C2)cn1 (centres undefined)	2.3	0.433	i	17.8	0.9	85.7*
COc1cc2cc(CN(C(=O)NC3CCCCC3)C3CCCC3)c(=O)[nH]c2cc1OC	3.7	1.52	i	45.6	-4.7	4.6
Fc1ccc(CSc2ccc3nnc(-c4ccccn4)n3n2)cc1	0.9	-0.807	i	8.6	0.9	95.8*
CCc1c(C)nc2cc(-c3cc(OC)cc(OC)c3)nn2c1N1CCCC1	4.9	-0.202	i	91.5*	·	26.4
Cc1nnsc1NC(=O)OCc1ccc(C(F)(F)F)cc1	1.6	-0.314	i	-1.9	-0.9	-7.4
COc1ccc(C(=O)C2CCCN(Cc3cnc(N4CCCC4)s3)C2)cc1OC (centres undefined)	2.3	0.137	i	32.0	2.1	71.8*
CN(CC(O)CON=C1c2ccccc2-c2ccccc21)S(=O)(=O)c1ccc(Br)cc1 (centres undefined)	10.0	1.45	i	17.1	1.3	100.2*
c1ccc(CCNc2nc3ccccc3n3nnnc23)cc1	2.9	-1.05	+	-3.0	-0.6	-8.6
CC(C)(C)OC(=O)N1CCC[C@H]1c1nnc(SCc2ccc(Cl)cc2)o1	·	-0.682	·	27.6	0.5	·
NC(=O)c1ccc(NCCCN2CCOCC2)c([N+](=O)[O-])c1	3.9	-0.0267	i	5.3	-0.1	-5.2
CC(C)CC(=O)NC(c1ccccc1Cl)c1c(O)ccc2ccccc12 (centres undefined)	1.0	0.885	i	39.3	1.0	100.3*
O=C(COC(=O)c1ccc(S(=O)(=O)NCc2ccco2)cc1)Nc1ccc(Cl)cn1	2.7	1.67	i	-0.5	1.0	2.7
CCOc1nc2c(c(=O)n(C)c(=O)n2C)n1Cc1ccccc1Cl	3.1	-0.382	i	30.9	-13.9	-0.3
Cc1ccc2nc(N/N=C\c3ccc([N+](=O)[O-])o3)nc(-c3ccccc3)c2c1	6.7	-1.87	?	49.5	·	97.7*
SMILES	MT stabilize HCS	Dynein cargo inh	Autophagy mod	CHOP inh	b-catenin transl	L major viab
COc1ccc2cc(CN(Cc3cccnc3)S(=O)(=O)c3ccccc3)c(=O)[nH]c2c1	5.7	-0.218	i	11.0	-2.8	10.4
CCOC(=O)c1cc[n+](CC(=O)c2ccc(F)cc2)cc1	1.6	1.24	i	27.8	1.1	-5.0
Cc1ccc2nc(N/C(N)=N/S(=O)(=O)c3ccc([N+](=O)[O-])cc3)nc(C)c2c1	2.9	2.02	i	28.4	-0.5	98.7*
COc1ccc(N2CCN(CCCNC(=O)C3(S(=O)(=O)c4ccc(Cl)cc4)CC3)CC2)cc1	4.7	-0.0572	i	10.0	·	-11.8
COc1ccc(-c2cn3c(C)c(C(=O)Nc4cccc(C)n4)sc3n2)cc1	10.0	-0.423	i	7.3	-1.4	95.6*
O=C(N/N=C/c1ccc(N2CCOCC2)o1)c1cccc([N+](=O)[O-])c1	5.4	0.221	i	19.8	·	-3.1
CC(=O)N1CCN(CC(=O)Nc2ccc([N+](=O)[O-])cc2Br)CC1	3.2	-0.112	i	3.6	-1.8	-5.4
CC(=O)Nc1sc(N/N=C/c2ccccc2)nc1-c1ccc(C)cc1	·	-0.886	·	3.1	1.0	·
CCCC(C(=O)NC1CCCC1)N(CCCN1CCOCC1)C(=O)c1snc(C(N)=O)c1N (centres undefined)	3.1	1.58	i	15.3	0.6	4.4
CCOc1ccc2oc(C(=O)OCC(=O)NC(=O)NC3CCCC3)c(C)c2c1	4.0	0.933	i	72.6*	-3.6	-5.7
COC(=O)CN(c1nc(C)c(Br)c(OC)n1)S(=O)(=O)c1ccc(C)cc1	3.2	0.0878	i	65.2	0.3	87.9*
O=C(NCc1ccco1)c1cc2cc3ccc(Cl)cc3nc2o1	3.5	0.0723	i	80.2*	·	5.5
Nc1c(C(=O)NC23CC4CC(CC(C4)C2)C3)sc2nc3c(c(C(F)(F)F)c12)CCC3	i	0.0605	+	-27.7	0.0	-5.6
Cc1ccc(S(=O)(=O)N2CCN(CC(O)c3ccccc3)CC2)cc1C (centres undefined)	2.0	-0.464	i	14.6	-5.4	47.6
CCOc1ccc(-c2cc(CCCC(=O)NCc3ccco3)no2)cc1	4.0	0.486	i	84.5*	2.9	-4.3
COc1ccc(C2C(C#N)=C(N)N(Nc3ccccc3)C3=C2C(=O)CC(C)(C)C3)cc1C (centres undefined)	2.3	1.12	i	37.3	0.7	85.7*
COc1ccc(-n2cnnc2SCC(=O)Nc2cc(S(=O)(=O)N3CCCCC3)ccc2C)cc1	2.4	0.35	i	-17.6	-1.9	67.4*
CC1CC(=O)NN1C(=O)c1ccccc1 (centres undefined)	·	-0.052	·	8.0	-3.2	·
COc1ccc(CNCCc2ccc(Cl)cc2)cc1OCc1ccccc1	2.0	-0.632	+	49.8	1.6	96.2*
Cc1ccc(NCC(=O)Nc2cccc(S(=O)(=O)N(C)C)c2)c(Cl)c1	1.4	-0.919	i	29.1	0.7	75.5*
Cc1ccc2nc(SC(C(=O)c3ccccc3)c3ccccc3)nc(C)c2c1 (centres undefined)	2.4	-0.0552	i	-12.1	5.4	91.6*
O=C1CC(N2CCN(c3ccc(O)cc3)CC2)C(=O)N1Cc1cccs1 (centres undefined)	2.0	-1.43	i	34.5	-0.3	16.4
O=C(NC(=S)Nc1ccc(N2CCOCC2)c(Cl)c1)c1cccs1	2.1	0.0955	i	5.8	0.4	-5.5
CCN(CC)C(=O)CSCc1cnn(-c2ccccc2)c1-n1cccc1	2.3	-0.168	i	20.3	·	-5.8
COc1cc(OC)cc(-c2nnc(Nc3nc4c(F)cccc4s3)o2)c1	2.0	0.415	i	22.7	-2.0	-7.0

Bioassay records (PubChem BioAssay)
